Data set [1] in a line: Volume of distribution at steady state in rat at 1 mg/kg, iv. Format: ADME, organism-based. Set-up: dose 1 mg/kg, route intravenous. Conditions: in vivo, read-out: Vdss. An outline of the steps:
(§1)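 Fasted male rats (n = 3) were given 1 mg/kg iv in 5% glucose/0.1 M HCl = 9/1, or 10 mg/kg po as a suspension in 0.5% methyl cellulose. Jugular vein blood was drawn into heparinized syringes at iv pre-dose, 5, 15, 30 min, 1, 2, 4, 6 and 24 h, or at po 15 and 30 min, 1, 2, 4, 6 and 24 h. Plasma was analysed for parent compound. BA = (AUCpo/Dpo)/(AUCiv/Div) × 100.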

Data set [2] can be described thus: Solubility of the compound in FaSSIF. Format: physicochemical.
Data set [3] can be described thus: Permeability of the compound at pH 7.4 by PAMPA. The format is ADME. As to conditions: read-out: permeability. An outline of the steps: (§2)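 Compound was incubated for 4 h between a donor compartment (System Solution, pH 5.0 or 7.4) and an acceptor sink buffer. The distribution was read by UV absorption, and effective permeability coefficients were calculated by a published method.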

Data set [4] can be described thus: AUC in rat at 10 mg/kg, po. Format: ADME, organism-based. Set-up: dose 10 mg/kg, route oral. As to conditions: plasma. An outline of the steps: as §1
Data set [5] can be described thus: Cmax in rat at 10 mg/kg, po. The format is ADME, organism-based. Also noted: dose 10 mg/kg, route oral. Conditions: in vivo. An outline of the steps:
as §1

The nature of data set [6]: Permeability of the compound at pH 5 by PAMPA. The format is ADME. Conditions: read-out: permeability. An outline of the steps:
as §2

Data set [7] in a line: AUC in rat at 1 mg/kg, iv. The format is ADME, organism-based. Set-up: dose 1 mg/kg, route intravenous. As to conditions: plasma. An outline of the steps: as §1
Data set [8] is described as follows: Oral bioavailability in rat at 10 mg/kg. The format is ADME, organism-based. As to conditions: in vivo. An outline of the steps:
as §1

Structures are written as SMILES. Converted amounts (≈) assume the structure as drawn. Some results are limits rather than exact numbers.

As to `O=c1[nH]c2cc(-c3ccccc3)ccc2c2nc(-c3c(F)cccc3Cl)[nH]c12`, in data set [1], the Vd came to 1.4 L/kg. For the same compound, the concentration in solution in data set [2] (solubility) was 1 µg/mL (≈ 2.57 µM). The Papp in data set [3] was more than 30 ×10⁻⁶ cm/s; in data set [6] it was 30 ×10⁻⁶ cm/s. Also, the AUC is 1400 ng·h/mL in data set [4] and 728 ng·h/mL in data set [7]. This compound came in with a Cmax in data set [5] of 472 ng/mL. In data set [8], the bioavailability stood at 19%.

As for `O=c1[nH]c2cc(-c3ccccc3)ccc2c2nc(-c3ccccc3Cl)[nH]c12`, in data set [2], the solubility was found to be 1 µg/mL (≈ 2.69 µM). The Papp in data set [3] and in data set [6] was more than 30 ×10⁻⁶ cm/s each time.

`O=c1[nH]c2cc(-c3cccc(Cl)c3)ccc2c2nc(-c3c(F)cccc3Cl)[nH]c12` came in with a solubility in data set [2] of 0.5 µg/mL (≈ 1.18 µM). Also, the Papp is more than 30 ×10⁻⁶ cm/s in data set [3] and 29 ×10⁻⁶ cm/s in data set [6].

With `O=c1[nH]c2cc(Br)ccc2c2[nH]c(-c3ccccc3Cl)nc12`, the solubility in data set [2] came out at 0.9 µg/mL (≈ 2.4 µM). Also, the Papp is 26 ×10⁻⁶ cm/s in data set [3] and more than 30 ×10⁻⁶ cm/s in data set [6].

These data come from ChEMBL document CHEMBL2385013, “7-Phenyl-imidazoquinolin-4(5H)-one derivatives as selective and orally available mPGES-1 inhibitors” (Bioorg Med Chem, 2013).
